pEC50: −log10 of the molar value. Calls of active or inactive are those of the source. No cut-off for these calls is given here.
Key:
[1] = Selectivity index, ratio of CC50 for cytotoxicity against human Huh7.5 cells assessed as reduction in cell viability incubated for 72 hrs by MTT assay to EC50 for antiviral activity against HCV genotype 2a J6/JFH/JC1 infected in human Huh7.5 cells assessed as reduction in viral RNA levels measured after 72 hrs by qRT-PCR analysis; format: toxicity, cell-based; conditions: read-out: Ratio CC50/EC50
[2] = Antiviral activity against HCV subtype 2a J6/JFH/JC1 infected in human Huh7.5 cells assessed as reduction in viral RNA levels measured after 72 hrs by qRT-PCR analysis; conditions: Hepatitis C virus, J6/JFH/JC1, Huh7.5, 72 h
[3] = Cytotoxicity against human Huh7.5 cells assessed as reduction in cell viability incubated for 72 hrs by MTT assay; format: cell-based
Procedure, shortened: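 Huh7.5 cells seeded at 3 × 10^4/cm2, grown 24 h, then exposed to compound for 72 h. Viability read by MTT assay. CC50 by Reed & Muench method, mean ± SD from three independent experiments.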

[4] = molecular target: T1, Chondroitin sulfate N-acetylgalactosaminyltransferase 1 (Homo sapiens) (UniProt Q8TDX6); assay: Destabilization of CSGalNacT-1 in human Huh7.5 cells assessed as down regulation of CSGalNacT-1 protein levels measured after 72 hrs by Western blot analysis; format: cell-based; conditions: dose 0.2-25 µM
T1 sequence (whole entry): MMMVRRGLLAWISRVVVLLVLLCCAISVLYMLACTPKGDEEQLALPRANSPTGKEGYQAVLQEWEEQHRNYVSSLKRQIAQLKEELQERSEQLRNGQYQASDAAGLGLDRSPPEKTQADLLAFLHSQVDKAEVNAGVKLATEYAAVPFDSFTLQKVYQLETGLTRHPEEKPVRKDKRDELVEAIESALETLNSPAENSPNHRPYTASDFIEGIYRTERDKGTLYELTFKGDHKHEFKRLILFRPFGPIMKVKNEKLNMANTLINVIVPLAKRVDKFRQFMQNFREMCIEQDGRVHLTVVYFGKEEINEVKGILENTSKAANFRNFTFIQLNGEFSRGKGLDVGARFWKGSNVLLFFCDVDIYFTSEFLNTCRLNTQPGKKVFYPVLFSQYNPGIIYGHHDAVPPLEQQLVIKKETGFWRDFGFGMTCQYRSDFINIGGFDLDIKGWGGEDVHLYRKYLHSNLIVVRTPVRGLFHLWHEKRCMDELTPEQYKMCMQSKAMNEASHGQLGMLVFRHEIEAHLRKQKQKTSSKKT

[5] = Inhibition of NS5A in HCV genotype 1b infected in HuH7.5Lcu-Neo cells assessed as reduction in viral replication by luciferase reporter gene assay; format: cell-based, Hepatitis C virus subtype 1b; conditions: Hepatitis C virus
Hepatitis C virus [6] = assay: Antiviral activity against HCV J6/JFH/JC1 harboring S282T mutant infected in human Huh7.5 cells assessed as inhibition of viral replication measured after 72 hrs by qRT-PCR analysis; format: functional, organism-based, Hepacivirus hominis; conditions: J6/JFH/JC1, Huh7.5, 72 h
Hepatitis C virus [7] = assay: Antiviral activity against wild-type HCV J6/JFH/JC1 infected in human Huh7.5 cells assessed as inhibition of viral replication measured after 72 hrs by qRT-PCR analysis; format: functional, organism-based, Hepacivirus hominis; conditions: J6/JFH/JC1, Huh7.5, 72 h
Procedure, shortened: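 Huh7.5 cells seeded at 3 × 10^4/cm2 and incubated 24 h. Infected with wild-type HCVcc stock (45 IU/cell) with compound or solvent control added at the same time. After 72 h, intracellular RNA measured by one-step qRT-PCR and core protein by Western blot. EC50 by Reed & Muench method, mean ± SD from three independent experiments.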

[8] = Resistance ratio of EC50 for antiviral activity against HCV J6/JFH/JC1 harboring D168V mutant infected in human Huh7.5 cells to EC50 for antiviral activity against wild-type HCV J6/JFH/JC1 infected in human Huh7.5 cells; format: functional
Hepatitis C virus [9] = assay: Antiviral activity against HCV J6/JFH/JC1 harboring D168V mutant infected in human Huh7.5 cells assessed as inhibition of viral replication measured after 72 hrs by qRT-PCR analysis; format: functional, organism-based, Hepacivirus hominis; conditions: J6/JFH/JC1, Huh7.5, 72 h
Hepatitis C virus [10] = assay: Antiviral activity against HCV J6/JFH/JC1 harboring A156T mutant infected in human Huh7.5 cells assessed as inhibition of viral replication measured after 72 hrs by qRT-PCR analysis; format: functional, organism-based, Hepacivirus hominis; conditions: J6/JFH/JC1, Huh7.5, 72 h
Hepatitis C virus [11] = assay: Antiviral activity against HCV subgenomic replicon harboring I377-3'del.S infected in human GS4.3 cells assessed as inhibition of viral replication at 6.25 to 25 uM after 72 hrs by qRT-PCR analysis; format: functional, organism-based; conditions: Hepacivirus hominis, dose 6.25-25 µM
Procedure, shortened: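 GS4.3 cells (Huh7 carrying HCV subgenomic replicon I377-3′del.S) seeded at 3 × 10^4/cm2, after 24 h treated with compound or solvent control. After 72 h intracellular RNA extracted and replicon RNA measured by qRT-PCR. Cytotoxicity checked by MTT at 72 h.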

pEC50 [2] | SMILES | selectivity ratio at 72 h [1] | CC50 at 72 h [3] | other results
5.77 | COc1cc(CCc2ccccc2)c(C(=O)O)c(O)c1CC=C(C)C [AMORFRUTIN A] | 35 | 59.4 µM | 
 | COC(=O)c1c(O)cc(OC)cc1/C=C/c1ccccc1 |  |  | Activity [4]: Dose-dependent effect
 | C/C=C/C[C@@H](C)[C@@H](O)[C@H]1C(=O)N[C@@H](CC)C(=O)N(C)[C@H](C)C(=O)N(CC)[C@@H](C(C)C)C(=O)N[C@@H](C(C)C)C(=O)N(C)[C@@H](CC(C)C)C(=O)N[C@@H](C)C(=O)N[C@H](C)C(=O)N(C)[C@@H](CC(C)C)C(=O)N(C)[C@@H](CC(C)C)C(=O)N(C)[C@@H](C(C)C)C(=O)N1C [ALISPORIVIR] |  |  | pEC50 [5]: 7.80
 | CC(C)OC(=O)[C@H](C)N[P@](=O)(OC[C@H]1O[C@@H](n2ccc(=O)[nH]c2=O)[C@](C)(F)[C@@H]1O)Oc1ccccc1 [SOFOSBUVIR] |  |  | pEC50 (Hepatitis C virus [6]): 6.54
 | COC(=O)N[C@H](C(=O)N1CCC[C@H]1c1ncc(-c2ccc(-c3ccc(-c4cnc([C@@H]5CCCN5C(=O)[C@@H](NC(=O)OC)C(C)C)[nH]4)cc3)cc2)[nH]1)C(C)C |  |  | pEC50 (Hepatitis C virus [7]): 10.75
5.18 | COc1cc(/C=C/c2ccc(C)cc2)c(C(=O)O)c(O)c1CC=C(C)C | 13 | 82.9 µM | 
5.31 | COC(=O)c1c(/C=C/c2ccccc2)cc(OC)c(CC=C(C)C)c1O | > 41 | > 200 µM | 
5.38 | CCOC(=O)c1c(/C=C/c2ccccc2)cc(OC)c(CC=C(C)C)c1O | 47 | 195 µM | 
5.99 | COc1cc(/C=C/c2ccccc2Cl)c(C(=O)O)c(O)c1CC=C(C)C | 39 | 39.5 µM | 
5.54 | COC(=O)c1c(/C=C(\C)c2ccccc2)cc(OC)c(CC=C(C)C)c1O | 35 | 102 µM | 
6.48 | COc1cc(/C=C/c2ccc(O)cc2)c(C(=O)O)c(O)c1CC=C(C)C | 49 | 16.1 µM | 
5.71 | COc1cc(/C=C/c2cccc(C)c2)c(C(=O)O)c(O)c1CC=C(C)C | 42 | 82.5 µM | 
5.83 | COc1cc(/C=C/c2ccc(F)cc2)c(C(=O)O)c(O)c1CC=C(C)C | 46 | 69.2 µM | 
 | COc1ccc2c(O[C@@H]3C[C@H]4C(=O)N[C@]5(C(=O)NS(=O)(=O)C6CC6)C[C@H]5/C=C\CCCCN(C)C(=O)[C@@H]4C3)cc(-c3nc(C(C)C)cs3)nc2c1C |  |  | Ratio EC50 [8]: 23.3; pEC50 (Hepatitis C virus [9]): 6.03; pEC50 (Hepatitis C virus [7]): 7.40
4.87 | COc1cc(/C=C/C=C/c2ccccc2)c(C(=O)O)c(O)c1CC=C(C)C | 7 | 96.9 µM | 
5.43 | COc1cc(/C=C/c2cccs2)c(C(=O)O)c(O)c1CC=C(C)C | 22 | 83 µM | 
4.79 | COC(=O)c1c(CCc2ccccc2)cc(OC)c(CC=C(C)C)c1O | 8 | 122 µM | 
5.23 | COc1cc(/C=C/c2ccccc2C)c(C(=O)O)c(O)c1CC=C(C)C | 9 | 55.3 µM | 
4.92 | COc1cc(/C=C/c2ccccc2)cc(O)c1CC=C(C)C | 1.8 | 21.4 µM | 
5.77 | COc1cc(/C=C(\C)c2ccccc2)c(C(=O)O)c(O)c1CC=C(C)C | 45 | 76.8 µM | 

SMILES | pEC50 [2] | selectivity ratio at 72 h [1] | CC50 at 72 h [3] | other results
CC/C=C/c1cc(OC)c(CC=C(C)C)c(O)c1C(=O)O | 5.99 | 71 | 72.9 µM | 
CC/C=C/c1cc(OC)c(CC=C(C)C)c(O)c1C(=O)OC | 4.61 | 4 | 89.3 µM | 
CCC[C@H](NC(=O)[C@@H]1[C@H]2CCC[C@H]2CN1C(=O)[C@@H](NC(=O)[C@@H](NC(=O)c1cnccn1)C1CCCCC1)C(C)(C)C)C(=O)C(=O)NC1CC1 | 8.10 | 5700 | 44.9 µM | pEC50 (Hepatitis C virus [10]): 6.21; pEC50 (Hepatitis C virus [7]): 7.70; Activity (Hepatitis C virus [11]): Active
